Screening data deposited in PubChem by several laboratories.
SENP8 block-1 = inhibitors of human SENP8 protease. recombinant SENP8, Nedd8 substrate fluorescence. inhibition, % at 20 µM. actives 0.64% (n = 360,000). AID 602440; in the data active = inhibition mostly above about 40%, no sharp cut-off; inactive = mostly below about 27%
SENP1 inh = blocks the human SENP1 SUMO protease catalytic domain. Q9P0U3. recombinant SENP1 catalytic domain, CyPet-SUMO1-YPet FRET cleavage. inhibition, % at 10 µM. actives 0.21% (n = 360,000). AID 624204;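 active = inhibition at least 30% at 10 µM, raw YFP signal under a set limit, fluorescence ratio 0.5 to 1.5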;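 also: 0% = enzyme with DMSO and 100% = no enzyme wells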
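Controls: no-enzyme wells low, DMSO-plus-enzyme wells high control. Test system: human recombinant His6-tagged SENP1 catalytic domain enzyme. Reagent: SFCypet-SUMO1-SFYpet FRET protein substrate, 25 nM final. Doses: one dose per compound, 10 µM, 0.5% DMSO. Detection: FRET, CFP and YFP emission. Timing: 50 min reaction at room temperature.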
HSP90 refold inh = HSP90 refolding inhibition in rabbit reticulocyte lysate; luciferase refolding luminescence, 3 h; inhibition, % at 5.6 µM; actives 0.91% (n = 290,000);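 active = inhibition above the screen-wide mean plus 3 SD, computed separately per campaign, cut at about 16% in these data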;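 also: 0% = DMSO wells and 100% = 60 µM geldanamycin wells; inhibitors lower the luminescence because luciferase stays unfolded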
SENP6 inh = blocks the human protease SENP6; Q9GZR1; Recombinant SENP6 catalytic domain, aminoluciferin luminescence; inhibition, % at 10 µM; actives 1.8% (n = 330,000); AID 2599;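 active = inhibition above about 50% at the single tested dose, limit read from the data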;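 also: plate controls were DMSO wells with enzyme for no effect and DMSO wells lacking enzyme for full effect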
Target sequence (Q9GZR1 628-1112 limits assumed): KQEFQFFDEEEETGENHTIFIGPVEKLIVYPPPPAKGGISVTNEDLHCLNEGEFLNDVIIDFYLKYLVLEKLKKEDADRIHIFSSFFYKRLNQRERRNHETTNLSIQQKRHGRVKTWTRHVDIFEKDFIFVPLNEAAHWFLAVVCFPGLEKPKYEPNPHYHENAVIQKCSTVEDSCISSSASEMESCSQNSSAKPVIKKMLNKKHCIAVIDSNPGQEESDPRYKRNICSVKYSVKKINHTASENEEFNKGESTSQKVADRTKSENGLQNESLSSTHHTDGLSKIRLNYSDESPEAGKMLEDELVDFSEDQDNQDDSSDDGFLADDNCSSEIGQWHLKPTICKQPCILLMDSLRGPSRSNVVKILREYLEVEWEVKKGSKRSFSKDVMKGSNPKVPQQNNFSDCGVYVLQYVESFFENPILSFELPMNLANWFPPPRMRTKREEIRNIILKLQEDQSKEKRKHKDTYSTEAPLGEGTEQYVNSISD
SENP8 block-2 = blocks the human protease SENP8; inhibition, % at 10 µM; purified SENP8, Z-RLRGG-aminoluciferin cleavage, luminescence; AID 2540; actives 1.2% (n = 330,000); Q96LD8; in the data active = inhibition above about 50%
SENP7 inh = inhibitors of human SENP7 protease | recombinant SENP7, Z-RLRGG-aminoluciferin luminescence, 40 min | actives 1.5% (n = 330,000) | inhibition, % at 5 µM | Q9BQF6;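 active = inhibition above about 50% at the single test dose, limit read from the data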;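 also: plate controls were DMSO with enzyme for no effect and no enzyme buffer wells for full effect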
HSP90 inh confirm = HSP90 inhibition, confirmation assay; actives 64% (n = 2,300); inhibition, % at 5.9 µM; rabbit reticulocyte lysate, luciferase refolding luminescence, 3 h; AID 1846; shares compounds with HSP90 refold inh; in the data active = inhibition above about 18%;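 also: 0% = vehicle wells and 100% = reference inhibitor wells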
FLuc counter = counter-screen for HSP90 inhibitors: inhibitors of firefly luciferase | shares compounds with HSP90 refold inh | actives 48% (n = 2,300) | purified native firefly luciferase, luminescence | inhibition, % at 5.9 µM | AID 1847;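 active = inhibition above the mean inhibition of all tested sample wells plus 3 SD, cut at about 10% in these data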;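 also: 0% = DMSO with luciferase and 100% = wells lacking luciferase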
An asterisk follows results filed as active; / = not tested or not shown. This is a sample that favours compounds with a hit; in the whole collection about 2.9% have one here.

SMILES	SENP8 block-1	SENP1 inh	HSP90 refold inh	SENP6 inh	SENP8 block-2	SENP7 inh	HSP90 inh confirm	FLuc counter
CCc1ccc(-c2cc(C(=O)Nn3cnnc3)c3ccccc3n2)cc1	-22	2	30*	27	17	25	56*	30*
Clc1ccc(-n2ncc3c(N4CCCC4)ncnc32)cc1	9	-16	31*	47	8	2	62*	58*
Cc1cccc(C)c1-n1nnnc1C(c1ccnc2ccccc12)N1CCN(c2ccccc2F)CC1 (centres undefined)	17	0	/	/	/	/	/	/
Cc1ccccc1NC(=O)CCc1nnc2ccc(N3CCC4(CC3)OCCO4)nn12	-2	-1	-5	1	-9	-13	/	/
CCOc1ccc(OCc2ccc(C(=O)Nc3cccnc3)o2)cc1	5	-1	28*	0	4	9	32*	-23
COc1ccc(C(=O)Nn2c(SCc3ccc([N+](=O)[O-])cc3)nc3ccccc3c2=O)cc1	19	3	55*	-5	1	3	45*	33*
Cc1ccc(S(=O)(=O)N2CCCCC2C(=O)O)s1 (centres undefined)	-12	2	-1	4	0	7	/	/
COc1ccc(OCC(=O)N2CCc3ccccc32)c([N+](=O)[O-])c1	23	0	/	/	/	/	/	/
CCOC(=O)c1c2c3c(cccc3n(C)c1=O)C(=O)c1ccccc1-2	17	18	44*	25	10	-2	2	-4
O=C(c1ccc([N+](=O)[O-])s1)N1CCCc2ccccc21	29	2	5	-6	4	4	/	/
C#CCOCC1CNC(=S)O1 (centres undefined)	1	2	/	/	/	/	/	/
O=c1oc2ccccc2cc1-c1nnc(-c2cccc(Br)c2)o1	-286	-2	/	2	-16	43	/	/
Cc1nn(C)cc1S(=O)(=O)Nc1ncccn1	2	1	0	-3	-6	-10	/	/
CCOCCCNC(=O)c1ccc(NC(=O)C2CCCO2)cc1 (centres undefined)	10	-1	30*	-18	1	-4	3	0
Cc1ccc(NC(C)C(=O)N/N=C/c2ccc([N+](=O)[O-])s2)cc1 (centres undefined)	28	1	35*	-12	-3	1	-1	-7
CC(=O)Nc1ccc(-n2c(=O)c3ccccc3c3ccccc3c2=O)cc1	0	2	24*	-1	-8	1	9	-1
CC1CCN(C2=NC(=O)/C(=C/c3ccccc3F)S2)CC1	14	1	23*	-51	-39	-45	35*	14*
CC(=O)N(Cc1ccc(F)cc1)C1=C(NCCc2ccccc2)C(=O)c2ccccc2C1=O	76*	-3	48*	48	31	30	12	-5
COc1cccc(N=Nc2c(=O)[nH]n3c(=O)c4c([nH]c23)CCC4)c1	31	4	5	5	-4	1	/	/
O=C1c2ccccc2C(=O)N1Cc1ccco1	27	1	3	-3	-9	0	/	/
O=C(Nc1ccc(Oc2c(F)c(F)c(F)c(F)c2F)cc1)OC1CCN2Cc3ccccc3N=C12 (centres undefined)	20	-1	1	-4	-13	-8	/	/
CCOC(=O)c1c(NC(=O)COC(=O)CNC(=O)c2ccc(Cl)cc2Cl)sc(C(=O)N(C)C)c1C	7	1	/	-9	2	-6	/	/
COc1ccccc1Nc1nc(-c2sc(NC(=O)c3cccc(Cl)c3)nc2C)cs1	/	/	66*	49	41	-4	61*	-11
